This passage reports IC50, IC95 and Ratio results from ChEMBL document CHEMBL1130425, “An orally bioavailable pyrrolinone inhibitor of HIV-1 protease: computational analysis and X-ray crystal structure of the enzyme complex” (J Med Chem, 1997).

pIC50: −log10 of the molar value.

Experiment [1] addresses Human immunodeficiency virus type 1 protease (Human immunodeficiency virus 1, UniProt Q72874). As to the kind of experiment: Inhibition of HIV-1 protease.
Experiment [2] concerns the target Human immunodeficiency virus type 1 protease (Human immunodeficiency virus 1) (UniProt Q72874). The experiment can be described thus: Cellular antiviral activity against HIV-1 Protease.
Experiment [3] is described as follows: Ratio of CIC95 to IC50 values. A digest of the protocol: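 Ratio computed by dividing the cellular antiviral CIC95 by the IC50 from the purified HIV-1 protease inhibition assay, both in nM.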

In turn, `CC(C)(C)OC(=O)N[C@@H](Cc1ccccc1)[C@@H](O)C[C@]1(Cc2ccccc2)N=CC(C2c3ccccc3C[C@H]2O)=C1O` (some centres undefined) gave a pIC50 in experiment [1] of 7.92. This compound returned an IC95 in experiment [2] of 800 nM.

In the case of `O=C(N[C@@H](Cc1ccccc1)[C@@H](O)C[C@]1(Cc2ccccc2)N=CC(C2c3ccccc3C[C@H]2O)=C1O)O[C@H]1CCOC1` (some centres undefined), the negative-log IC50 (pIC50) in experiment [1] is 8.70. In experiment [2], the IC95 was 100 nM.

`CC(C)(C)OC(=O)N[C@@H](Cc1ccccc1)[C@@H](O)C[C@]1(Cc2ccc(O)cc2)N=CC(C2c3ccccc3C[C@H]2O)=C1O` (some centres undefined) showed a pIC50 in experiment [1] of 8.22.

For the compound `CC(C)C[C@H](NC(=O)[C@H](Cc1ccccc1)C[C@H](O)[C@H](Cc1ccccc1)NC(=O)OC(C)(C)C)C(=O)N[C@@H](Cc1ccccc1)C(N)=O`, in experiment [3], the Ratio worked out at 10000.

Compound `CC(C)(C)OC(=O)N[C@@H](Cc1ccccc1)[C@@H](O)C[C@@](C)(Cc1ccccc1)C(=O)NC1c2ccccc2C[C@H]1O` (single isomer, unassigned) gave a pIC50 in experiment [1] of 8.15.

Consider `CC(C)(C)OC(=O)N[C@@H](Cc1ccccc1)[C@@H](O)CC1(Cc2ccccc2)CCN(C2c3ccccc3C[C@H]2O)C1=O` (single isomer, unassigned), for which the pIC50 in experiment [1] is 7.07.

`O=C(N[C@@H](Cc1ccccc1)[C@@H](O)C[C@@H](Cc1ccccc1)C(=O)NC1c2ccccc2C[C@H]1O)OC1CCOC1` (single isomer, unassigned) had a pIC50 in experiment [1] of 10.52. The IC95 in experiment [2] is 3 nM. Besides, the Ratio in experiment [3] is 100.

On to `CN(C(=O)[C@H](Cc1ccccc1)C[C@H](O)[C@H](Cc1ccccc1)NC(=O)OC(C)(C)C)C1c2ccccc2C[C@H]1O` (single isomer, unassigned), for which the pIC50 in experiment [1] is 6.73.

In experiment [2], `CC(C)(C)NC(=O)[C@@H]1CN(Cc2cccnc2)CCN1C[C@@H](O)C[C@@H](Cc1ccccc1)C(=O)NC1c2ccccc2C[C@H]1O` (single isomer, unassigned) yielded a concentration for an effect of 95% (IC95) of 25 nM.

As for `CC(C)(C)OC(=O)N[C@@H](Cc1ccccc1)[C@@H](O)C[C@@H](Cc1ccccc1)C(=O)NC1c2ccccc2C[C@H]1O` (single isomer, unassigned), the Ratio in experiment [3] was 1330.

For orientation: pIC50 means the negative decadic logarithm of the IC50, by convention in mol/L. High values mean a low IC50, low ones a high IC50. The term IC95 denotes the concentration at which the effect reaches the 95% level. Low values mean an effect from little substance, high ones a need for much substance.
